B1: UMP-CMP kinase (Homo sapiens), P30085 (protein)
chain: MKPLVVFVLGGPGAGKGTQCARIVEKYGYTHLSAGELLRDERKNPDSQYGELIEKYIKEGKIVPVEITISLLKREMDQTMAANAQKNKFLIDGFPRNQDNLQGWNKTMDGKADVSFVLFFDCNNEICIERCLERGKSSGRSDDNRESLEKRIQTYLQSTKPIIDLYEEMGKVKKIDASKSVDEVFDEVVQIFDKEG
B2: Uridine-cytidine kinase 1 (Homo sapiens), Q9HA47 (protein)
chain: MASAGGEDCESPAPEADRPHQRPFLIGVSGGTASGKSTVCEKIMELLGQNEVEQRQRKVVILSQDRFYKVLTAEQKAKALKGQYNFDHPDAFDNDLMHRTLKNIVEGKTVEVPTYDFVTHSRLPETTVVYPADVVLFEGILVFYSQEIRDMFHLRLFVDTDSDVRLSRRVLRDVRRGRDLEQILTQYTTFVKPAFEEFCLPTKKYADVIIPRGVDNMVAINLIVQHIQDILNGDICKWHRGGSNGRSYKRTFSEPGDHPGMLTSGKRSHLESSSRPH

Experiments:
Type in all cases: cell-based
[1] = substrate: Nc1ccn([C@H]2C[C@H](O)[C@@H](COP(=O)(O)O)O2)c(=O)n1; test: (§1) Activity of human YMPK expressed in Huh7 cells assessed as phosphorylation by coupled enzyme assay; details: Huh-7
Outline: (§2)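 Human YMPK cloned from Huh-7 cells, 37°C, coupled pyruvate kinase/lactate dehydrogenase assay following NADH at 340 nm. Tris-HCl pH 7.5, 1 mM ATP, MgCl2. Enzyme 80 nM with natural monophosphates, 200 nM with the analog monophosphate. Monophosphate substrate concentration varied, steady-state parameters as mean ± SD.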

[2] = substrate: C[C@@]1(F)[C@H](O)[C@@H](COP(=O)(O)O)O[C@H]1n1ccc(N)nc1=O; test: as §1; details: Huh-7; outline: as §2
[3] = substrate: Nc1ccn([C@@H]2O[C@H](COP(=O)(O)O)[C@@H](O)[C@H]2O)c(=O)n1; test: as §1; details: Huh-7; outline: as §2
[4] = substrate: O=c1ccn([C@@H]2O[C@H](COP(=O)(O)O)[C@@H](O)[C@H]2O)c(=O)[nH]1; test: as §1; details: Huh-7; outline: as §2
[5] = substrate: Nc1ccn([C@H]2C[C@H](O)[C@@H](COP(=O)(O)O)O2)c(=O)n1; test: (§3) Ratio of Kcat to Km for YMPK activity expressed in Huh7 cells; details: Homo sapiens; Huh-7; outline: as §2
[6] = substrate: C[C@@]1(F)[C@H](O)[C@@H](COP(=O)(O)O)O[C@H]1n1ccc(N)nc1=O; test: as §3; details: Homo sapiens; Huh-7; outline: as §2
[7] = substrate: Nc1ccn([C@@H]2O[C@H](COP(=O)(O)O)[C@@H](O)[C@H]2O)c(=O)n1; test: as §3; details: Homo sapiens; Huh-7; outline: as §2
[8] = substrate: O=c1ccn([C@@H]2O[C@H](COP(=O)(O)O)[C@@H](O)[C@H]2O)c(=O)[nH]1; test: as §3; details: Homo sapiens; Huh-7; outline: as §2
[9] = substrate: O=c1ccn([C@@H]2O[C@H](CO)[C@@H](O)[C@H]2O)c(=O)[nH]1; test: Ratio of Kcat to Km for UCK1 activity expressed in Huh7 cells; details: Homo sapiens; Huh-7
Outline: (§4)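 His-tagged human UCK-1 cloned from Huh-7 cells, assayed at 25°C by pyruvate kinase/lactate dehydrogenase coupling, NADH oxidation at 340 nm. Buffer 64 mM Tris-HCl pH 7.5, 1 mM ATP, Mg2+, phosphoenolpyruvate. Enzyme 41 nM, or 410 nM for 2′-C-methyl cytidines. Substrate concentration varied. Steady-state parameters reported as mean ± SD.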

[10] = substrate: O=c1ccn([C@@H]2O[C@H](CO)[C@@H](O)[C@H]2O)c(=O)[nH]1; test: Activity of human UCK1 expressed in Huh7 cells assessed as phosphorylation by coupled enzyme assay; details: Huh-7; outline: as §4

| Protein | Km [1] | kcat [1] | kcat [2] | Km [3] | kcat [3] | Km [4] | kcat [4] | kcat/Km [5] | kcat/Km [6] | kcat/Km [7] | kcat/Km [8] | kcat/Km [9] | Km [10] | kcat [10] |
| --- | --- | --- | --- | --- | --- | --- | --- | --- | --- | --- | --- | --- | --- | --- |
| B1 | 837 µM | 30 s⁻¹ | 3.3 s⁻¹ | 56 µM | 30 s⁻¹ | 151 µM | 81 s⁻¹ | 36000 M⁻¹ s⁻¹ | 12000 M⁻¹ s⁻¹ | 540000 M⁻¹ s⁻¹ | 540000 M⁻¹ s⁻¹ | – | – | – |
| B2 | – | – | – | – | – | – | – | – | – | – | – | 1300 M⁻¹ s⁻¹ | 407 µM | 0.51 s⁻¹ |

Source: ChEMBL document CHEMBL1142170, “Mechanism of activation of beta-D-2'-deoxy-2'-fluoro-2'-c-methylcytidine and inhibition of hepatitis C virus NS5B RNA polymerase” (Antimicrob Agents Chemother, 2007)
